An excerpt weighted towards active compounds, which were near 11% of everything screened.
S1P1 ag pot: agonists and agonism potentiators of human S1P1 receptor; P21453; S1P1 CRE-bla cells, forskolin, beta-lactamase FRET, potentiator mode; S1P1 agonist co-added at EC20, 2 nM; 100% = saturating reference agonist, 0% = basal; activation, % at 9.5 µM; actives 0.57% (n = 56,000); AID 449;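 active means activation above a cutoff set at the mean activation of all tested compounds plus 3 SD, cut at about 54% in these data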;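 further: forskolin at 4 µM as EC80 and the EC20 agonist is SEW2871; 100% = SEW2871 at its EC100 plus forskolin at EC80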
S1P3 agonist: agonists of human S1P3 receptor; AID 373; S1P3 NFAT-BLA reporter cells, agonism, FRET ratio; relative to 1 µM S1P, basal subtracted; actives 0.1% (n = 60,000); Q99500; activation, % at 4.5 µM;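 active means activation above the screen-wide mean plus 3 SD, cut at about 4.5% in these data, passing the limit was not always enough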
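Assay system: CHO cells stably expressing human S1P3, Gα16 and NFAT-β-lactamase reporter. Timing: overnight plating, 4 h compound 37 °C, 2 h substrate RT. Signal: β-lactamase FRET emission ratio 460/535 nm. Measure: percent activation versus median 1 µM S1P response, basal-subtracted, per plate. Repeats: primary screen single test, confirmation screen in triplicate.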
D1 mod: allosteric modulators of human D1 dopamine receptor; P21728; HEK293 D1, CRE-luciferase, dopamine EC30 potentiation; actives deviate in either direction; B-score at 10 µM; actives 5.9% (n = 58,000); AID 641;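 active means luminescence count or its row- and column-corrected plate score outside the 99.7% band of the plate's sample wells, on either side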
M1 ag: M1 muscarinic receptor agonism | AID 626 | actives 3% (n = 64,000) | B-score at 10 µM | CHO-M1 cells, Fluo-4 calcium fluorescence, agonist mode; hits give high values;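 active means fluorescence rise, raw or as B-score row- and column-corrected plate score, outside the 99.7% band of its plate's samples, either direction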
TNAP act DEA: activators of human TNAP at intermediate phosphate acceptor | P05186 | 64,000 tested, under 10 active | activation factor at 20 µM | purified TNAP, CDP-star luminescence, 100 mM DEA, 30 min; hits give high values; scale: 0 levamisole-inhibited, 1 vehicle-only enzyme;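 active means activation factor of at least 2 at 20 µM, relative to controls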
Target sequence (P05186 whole entry, looked up): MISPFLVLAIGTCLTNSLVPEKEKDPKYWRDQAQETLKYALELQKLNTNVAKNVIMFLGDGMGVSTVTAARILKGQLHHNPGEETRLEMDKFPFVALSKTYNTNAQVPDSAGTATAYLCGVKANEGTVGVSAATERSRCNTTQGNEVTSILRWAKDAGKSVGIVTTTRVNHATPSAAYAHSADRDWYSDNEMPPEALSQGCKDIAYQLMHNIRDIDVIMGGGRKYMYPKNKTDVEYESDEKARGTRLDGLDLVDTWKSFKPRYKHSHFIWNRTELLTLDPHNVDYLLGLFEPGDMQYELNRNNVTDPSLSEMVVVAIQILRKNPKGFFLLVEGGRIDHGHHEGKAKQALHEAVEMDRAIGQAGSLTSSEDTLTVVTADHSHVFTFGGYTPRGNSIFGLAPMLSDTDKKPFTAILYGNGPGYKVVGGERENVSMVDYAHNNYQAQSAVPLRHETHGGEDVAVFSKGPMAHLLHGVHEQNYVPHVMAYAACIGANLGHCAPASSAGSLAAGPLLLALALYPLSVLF
M1 antag: blocks the rat M1 muscarinic receptor response to acetylcholine | P08482 | CHO-M1 cells, Fluo-4 calcium, ACh EC80 antagonist mode; hits give low values | B-score at 10 µM | actives 3.4% (n = 64,000) | AID 628;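 active means calcium fluorescence response, raw or row-and-column corrected B-score, differing from the plate sample mean either way at a set confidence level, mostly lower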
M1 agonist conf: rat M1 muscarinic agonism, confirmation; shares compounds with M1 ag; CHO-M1 cells, Fluo-4 calcium fluorescence, agonist mode; actives lie on both sides; fluorescence change (max-min) at 10 µM; actives 19% (n = 1,700); AID 1488;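 active means fluorescence change differs from the solvent-only DMSO control mean at a set confidence level in both duplicate runs; inconclusive means differs from solvent-only control mean in just one of two runs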;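 further: an EC20 dose of acetylcholine follows compound addition during the same imaging run; raw fluorescence intensity difference in instrument units with no normalization to controls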
M4 agonist ctr: rat M4 muscarinic agonism, M1 counter-screen; shares compounds with M1 ag; CHO M4/Gqi5 cells, Fluo-4 calcium fluorescence, agonist mode; actives lie on both sides; fluorescence change (max-min) at 10 µM; actives 9% (n = 1,700);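 active means fluorescence change differing from the plate's solvent-only control wells at 99.7% confidence in both duplicates, whether higher or lower; inconclusive means differs from solvent controls in only one of two duplicates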
Numbers without * were called inactive.

Results for Cc1nn(Cc2ccc(Cl)cc2)c(C)c1NC(=O)c1cc(-c2ccc3c(c2)OCO3)on1 ?
S1P1 ag pot: 34.8; S1P3 agonist: -1.0; D1 mod: -0.675; M1 ag: -0.187; TNAP act DEA: 1; M1 antag: 0.00934

How did Cc1cc(C)nc(SCC(=O)N2CCC(C(N)=O)CC2)n1 do in these assays?
S1P1 ag pot: -3.6; S1P3 agonist: -0.1; D1 mod: -0.02; M1 ag: 2.67*; TNAP act DEA: 0.9; M1 antag: 0.772; M1 agonist conf: inconclusive; M4 agonist ctr: -43.7

How did Cc1nnc(C)n1/N=C/c1cc(Br)cc(Br)c1O do in these assays?
S1P1 ag pot: 25.6; S1P3 agonist: -2.1; M1 ag: 27.1*; TNAP act DEA: 0.9; M1 antag: 0.71; M1 agonist conf: 143*; M4 agonist ctr: inconclusive

Results for Cc1ccc(C(=O)CSc2ncn[nH]2)cc1 ?
S1P1 ag pot: 11.5; S1P3 agonist: -0.4; D1 mod: 0.234; M1 ag: 0.243; TNAP act DEA: 0.7; M1 antag: 1.07

How did CCCCCn1c(CCNC(=O)c2cccs2)nc2ccccc21 do in these assays?
M1 ag: 10.9*; M1 antag: 0.388; M1 agonist conf: -30*; M4 agonist ctr: -79.1

Results for COc1ccc(N2CCN(C(=O)c3ccc(NS(=O)(=O)c4ccc(F)c(F)c4)cc3)CC2)cc1 ?
D1 mod: -0.0302; M1 ag: 2.3*; TNAP act DEA: 0.9; M1 antag: -0.237; M1 agonist conf: -8.51; M4 agonist ctr: -35.1

Results for O=C(CNc1ccc(Oc2ccccc2)cc1)N1CCOCC1 ?
S1P1 ag pot: -1.5; S1P3 agonist: -0.2; D1 mod: -1.75; M1 ag: 2.83*; TNAP act DEA: 0.9; M1 antag: -0.717; M1 agonist conf: inconclusive; M4 agonist ctr: inconclusive

Results for CCn1c(SCC(=O)OC2CCCCC2)nnc1-c1ccncc1 ?
S1P1 ag pot: -12.4; S1P3 agonist: -1.7; D1 mod: -0.434; M1 ag: 0.00524; TNAP act DEA: 0.9; M1 antag: -0.194

How did CN(c1ccc(C(=O)N2CCCCC2)cc1)S(C)(=O)=O do in these assays?
S1P1 ag pot: 14.3; S1P3 agonist: -1.3; D1 mod: -0.146; TNAP act DEA: 0.9

What do the screens show for `CN1CCCc2cc3c(C(F)(F)F)cc(=O)oc3nc21`?
S1P3 agonist: 0.0; D1 mod: 2.57; M1 ag: 429*; TNAP act DEA: 1.1; M1 antag: -17.3*; M1 agonist conf: 2526*; M4 agonist ctr: 2146*

How did Cc1nn(Cc2ccc(Cl)c(Cl)c2)c(C)c1NC(=O)c1cc(-c2ccc3c(c2)OCO3)on1 do in these assays?
S1P1 ag pot: -3.6; S1P3 agonist: -2.1; D1 mod: -0.797; M1 ag: 4.14*; TNAP act DEA: 1; M1 antag: -1.89; M1 agonist conf: 31.1; M4 agonist ctr: -10.8

What do the screens show for `COC(=O)c1sc2cnccc2c1N`?
S1P1 ag pot: -1.0; S1P3 agonist: 0.6; D1 mod: -0.0239; M1 ag: 0.00435; TNAP act DEA: 1; M1 antag: 0.0119

What do the screens show for `CC1C(=NO)C(C)C(c2ccc(N(C)C)cc2)NC1c1ccc(N(C)C)cc1` (stereo not given)?
S1P1 ag pot: -14.5; S1P3 agonist: -0.9; M1 ag: 0.103; TNAP act DEA: 1; M1 antag: -1.4

How did Cc1nnc(C)n1/N=C/c1cc(Br)ccc1O do in these assays?
S1P1 ag pot: -17.9; S1P3 agonist: -1.5; D1 mod: 1.16; M1 ag: 8.22*; TNAP act DEA: 0.9; M1 antag: -0.56; M1 agonist conf: 22.4; M4 agonist ctr: 7.85

Results for Cc1nc(SCC(=O)NCc2ccco2)c2c3c(sc2n1)CCCC3 ?
S1P1 ag pot: -41.6; S1P3 agonist: -0.4; M1 ag: 0.0426; TNAP act DEA: 1; M1 antag: 0.00847

What do the screens show for `CN1CCN(S(=O)(=O)c2ccc(Cc3ccc(S(=O)(=O)N4CCN(C)CC4)cc3)cc2)CC1`?
S1P1 ag pot: -9.9; S1P3 agonist: -0.4; D1 mod: -3.5; M1 ag: -0.468; TNAP act DEA: 0.9; M1 antag: -0.509

How did COc1ccc(C2C(C#N)=C(N)N3C(=C2C#N)Sc2ccccc23)cc1 (stereo not given) do in these assays?
S1P1 ag pot: -22.0; S1P3 agonist: -0.2; D1 mod: 0.391; M1 ag: 46.1*; TNAP act DEA: 1; M1 antag: -1.53; M1 agonist conf: 131*; M4 agonist ctr: 92.4

How did CC1(C)CC(=O)C2=C(C1)N(Cc1ccco1)C(=O)C2(NC(=O)C1CCCCC1)C(F)(F)F (stereo not given) do in these assays?
S1P1 ag pot: 16.1; S1P3 agonist: -0.9; D1 mod: 0.28; M1 ag: -0.102; TNAP act DEA: 0.9; M1 antag: -0.0812

What do the screens show for `CCCn1nc(C(=O)Nc2cccc(C(=O)OC)c2)c2ccccc2c1=O`?
S1P1 ag pot: -31.1; S1P3 agonist: -0.4; D1 mod: -1.88; M1 ag: 5.69*; TNAP act DEA: 0.9; M1 antag: -0.217; M1 agonist conf: -10.1; M4 agonist ctr: -45.3

What do the screens show for `N#CCSC1=Nc2ccccc2C2=NC(CCC(=O)N3CCN(c4ccccc4)CC3)C(=O)N12` (stereo not given)?
D1 mod: -0.249; M1 ag: 1.52; TNAP act DEA: 0.9; M1 antag: -0.505

Results for Cc1cccc2cc(CN(Cc3ccc(F)cc3)C(=O)N(C)C)c3nnnn3c12 ?
D1 mod: -0.58; M1 ag: 6.15*; TNAP act DEA: 0.9; M1 antag: -2.05; M1 agonist conf: inconclusive; M4 agonist ctr: -21.5

Results for CCOc1ccc2ccccc2c1/C=N/n1cncn1 ?
S1P1 ag pot: -11.4; S1P3 agonist: -1.3; D1 mod: 1.94; M1 ag: -0.0119; TNAP act DEA: 0.9; M1 antag: -0.327

What do the screens show for `COc1ccc(S(=O)(=O)Cc2ccc(C(=O)N3CCN(c4ccc(Cl)cc4)CC3)o2)cc1`?
S1P1 ag pot: 69.2; S1P3 agonist: -1.1; D1 mod: -0.826; M1 ag: 2.33*; TNAP act DEA: 1; M1 antag: -0.465; M1 agonist conf: -4.25; M4 agonist ctr: -10.4

What do the screens show for `COc1ccc(CNC(=O)c2cc(-c3cccs3)on2)cc1`?
S1P1 ag pot: -55.0; S1P3 agonist: 0.2; D1 mod: -0.0201; M1 ag: -0.121; TNAP act DEA: 0.8; M1 antag: -0.00288

Screens (PubChem)
